Source: PubChem BioAssay
Only some compounds are listed: those with a hit (about 3.4% of all), similar ones and a draw of the others.
CHRM1 PAM = positive allosteric modulators of human M1 muscarinic receptor; 0.088% of 360,000 active; CHO-K1 hM1, Fluo-8 calcium fluorescence, ACh EC20; 0% = ACh EC20, 100% = maximal ACh; activation, % at 3 µM; P11229; in the data active means activation above about 19%, passing the limit was not always enough
TAAR1 agonist = human TAAR1 agonism | 0.99% of 360,000 active | Q96RJ0 | activation, % at 3 µM | AID 624467 | CHO RD-HGA16 TAAR1, Fluo-8 calcium fluorescence; vehicle wells 0%, saturating PEA agonist 100%;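 active means activation above the mean activation of all test compounds in the run plus 3 SD, cut at about 38% in these data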
Target sequence (Q96RJ0 whole entry, looked up): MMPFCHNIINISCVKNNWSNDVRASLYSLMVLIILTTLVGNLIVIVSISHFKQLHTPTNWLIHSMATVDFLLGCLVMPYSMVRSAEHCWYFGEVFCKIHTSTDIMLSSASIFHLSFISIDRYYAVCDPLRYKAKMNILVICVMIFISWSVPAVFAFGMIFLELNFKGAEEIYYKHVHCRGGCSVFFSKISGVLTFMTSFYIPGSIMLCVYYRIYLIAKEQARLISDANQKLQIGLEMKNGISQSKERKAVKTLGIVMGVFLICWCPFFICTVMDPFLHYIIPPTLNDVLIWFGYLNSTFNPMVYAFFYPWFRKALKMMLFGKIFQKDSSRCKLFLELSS
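Test system: RD-HGA16 (CHO) cells co-expressing Gα16 and hTAAR1 | Doses: Single dose, 3 µM | Schedule: 17-24 h seeding, 75 min 37 °C dye, 30 min RT | Evaluation: % activation from peak over basal fluorescence ratio, DMSO-to-PEA scaled | Technique: Kinetic Fluo-8 calcium fluorescence | Benchmarks: Low control DMSO, high control PEA (EC100)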
M1 antag = human CHRM1 antagonism. 1.3% of 360,000 active. CHO-K1 hM1, Fluo-8 calcium fluorescence, ACh EC80 antagonist. P11229. inhibition, % at 3 µM;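 active means percent inhibition above its own plate's cutoff, namely the mean of that plate's compound wells plus 3 SD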;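 further: peak over basal fluorescence ratio during 140 s after agonist addition; 0% = ACh EC80 plus DMSO and 100% = DMSO alone without agonist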
TAAR1 antagonist = antagonists of human TAAR1 | Q96RJ0 | CHO RD-HGA16 TAAR1, Fluo-8 calcium fluorescence, antagonist | inhibition, % at 3 µM | 1.5% of 360,000 active | AID 624466;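 active means inhibition above a per-plate cutoff, the mean inhibition of test compounds on that plate plus 3 SD, cut at about 49% in these data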;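 further: 0% = DMSO plus EC80 beta-PEA response and 100% = DMSO alone without agonist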
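Test system: hTAAR1-expressing CHO RD-HGA16 cells, Gα16-coupled; Probe or stimulus: EC80 β-phenethylamine stimulus; Compound dosing: single nominal final test compound concentration of 3 µM; Timing: 140 s kinetic read after compound, 140 s after agonist; Signal: Fluo-8 calcium-sensitive fluorescence; Measure: % inhibition of agonist calcium response; Controls: DMSO and EC80 PEA controls.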
CHRM1 agonist = human M1 muscarinic receptor agonism. activation, % at 3 µM. P11229. AID 588814. 0.33% of 360,000 active. CHO-K1 hM1, Fluo-8 calcium fluorescence, agonist mode; 0% DMSO, 100% acetylcholine EC100;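 active means activation above the run's mean compound activation plus 3 SD, cut at about 16% in these data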;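 further: peak over basal fluorescence ratio within a 140 s kinetic read after compound addition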
* hit, by the source's call.

CN(c1cccnc1)c1ccc(NC(=O)Cc2c[nH]c3ccccc23)cc1-c1cccnc1F was read as TAAR1 agonist 2.0 and TAAR1 antagonist -13.1.
`CCOC(=O)[C@]12CCC=C1N(Cc1ccco1)C(=O)[C@H](CC(=O)NCc1cccc3ccccc13)C2` gave TAAR1 agonist 0.2 and TAAR1 antagonist 2.5.
CCN(CCS(=O)(=O)c1ccc(Cl)cc1)C(=O)Nc1ccccc1 was read as CHRM1 PAM 5.6, TAAR1 agonist 4.7, M1 antag -7.5, TAAR1 antagonist -5.2 and CHRM1 agonist -3.3.
`O=C(C(O)c1ccccc1)N1CCN(S(=O)(=O)c2ccc(C(F)(F)F)cc2)CC1` (stereo unspecified) gave TAAR1 agonist 2.0 and TAAR1 antagonist 5.6.
Screening Cc1cccc(OCC(=O)Nc2ccc(N3CCN(C(=O)c4ccccc4)CC3)cc2)c1C returned CHRM1 PAM -12.4, TAAR1 agonist 1.0, M1 antag 26.9*, TAAR1 antagonist -20.0 and CHRM1 agonist 0.9.
For CC1(C)S[C@@H]2C(C(=O)OCc3ccccc3)NC(=O)N2C1C(=O)OCc1ccccc1 (stereo partly specified) the results were CHRM1 PAM -16.8, TAAR1 agonist 8.5, M1 antag 22.1, TAAR1 antagonist 51.5* and CHRM1 agonist -4.0.
For O=C(NCC1CCCO1)c1cccc2c1C(=O)c1ccc(N3CCC(Cc4ccccc4)CC3)cc1S2(=O)=O (stereo unspecified) the results were CHRM1 PAM -22.7, M1 antag 38.5* and CHRM1 agonist 16.7*.
CCN(CC)C1CCN(C(=O)c2cc(COc3cccc4cccnc34)on2)C1 (stereo unspecified) was read as CHRM1 PAM -21.2, TAAR1 agonist -0.4, M1 antag 73.2*, TAAR1 antagonist 2.3 and CHRM1 agonist -0.7.
`CC(C)(C)C(=O)NCCCc1nc2ccccc2n1CCCOc1ccc(Cl)cc1` gave CHRM1 PAM -16.9, TAAR1 agonist 18.8, M1 antag 24.6, TAAR1 antagonist 65.5* and CHRM1 agonist -1.9.
Screening O=C1C2C3C=CC(C3)C2C(=O)N1c1ccc(N2CCN(c3ccccn3)CC2)c([N+](=O)[O-])c1 (stereo unspecified) returned CHRM1 PAM -17.3, TAAR1 agonist 7.7, M1 antag 38.9*, TAAR1 antagonist 23.9 and CHRM1 agonist 1.1.
Screening O=S(=O)(c1ccccc1)N1CCN(CCO)CC1 returned CHRM1 PAM 5.8, TAAR1 agonist 2.6, M1 antag -13.0, TAAR1 antagonist 5.8 and CHRM1 agonist -6.9.
CCn1nc(C)c(CN2CCCC(C(=O)c3cccc(OC(C)C)c3)C2)c1C (stereo unspecified) was read as CHRM1 PAM -30.9, TAAR1 agonist 3.1, M1 antag 95.3*, TAAR1 antagonist -0.1 and CHRM1 agonist -10.8.
`CC(=O)C1=CCC(c2cccc3ccccc23)N(S(=O)(=O)c2ccc(C)cc2)C1` (stereo unspecified) gave CHRM1 PAM -11.8, TAAR1 agonist -0.1, M1 antag -2.6, TAAR1 antagonist -21.9 and CHRM1 agonist -4.5.
Cc1nnc(NC(=O)C2CCN(S(=O)(=O)c3ccc(Cl)cc3)CC2)s1 was read as CHRM1 PAM 7.8, TAAR1 agonist 2.1, M1 antag -11.0, TAAR1 antagonist -32.3 and CHRM1 agonist -0.2.
`Fc1cccc(Cc2c(-c3ccc(Cl)cc3)nc3c(Cl)cc(C(F)(F)F)cn23)c1` gave CHRM1 PAM 6.7, TAAR1 agonist -1.5, M1 antag -26.6, TAAR1 antagonist 3.4 and CHRM1 agonist -1.1.
`OC(c1ccccc1)C(NCc1ccccc1)c1ccccc1` (stereo unspecified) gave CHRM1 PAM 2.0, TAAR1 agonist 2.6, M1 antag -5.9, TAAR1 antagonist -4.6 and CHRM1 agonist -0.5.
CN(C)CCOC1c2ccccc2CCc2ccc3ccccc3c21 (stereo unspecified) was read as CHRM1 PAM -23.7, TAAR1 agonist 10.0, M1 antag 53.0*, TAAR1 antagonist -8.3 and CHRM1 agonist -5.3.
For O=C(NCCc1cccs1)C1CCC(=O)N(CCc2cccc(F)c2)C1 (stereo unspecified) the results were CHRM1 PAM 6.6, TAAR1 agonist 41.8*, M1 antag -5.7, TAAR1 antagonist -9.6 and CHRM1 agonist -4.5.
`Cc1ccc(C(Nc2ccccc2)c2ccc3ccc(C)nc3c2O)c(C)c1` (stereo unspecified) gave TAAR1 agonist 0.7 and TAAR1 antagonist -39.2.
For CC(=O)NC(=S)Nc1ccc(NC(=S)NC(=O)/C=C/c2ccco2)cc1 the results were CHRM1 PAM 15.5, TAAR1 agonist 6.0, M1 antag -6.8, TAAR1 antagonist -31.9 and CHRM1 agonist 25.1*.
`O=C(NCCc1cn2ccccc2n1)c1cc(COc2ccc3ncccc3c2)on1` gave CHRM1 PAM -18.4, TAAR1 agonist 21.4, M1 antag 32.6, TAAR1 antagonist 86.7* and CHRM1 agonist 0.2.
`Cc1ccc(-c2csc(N=C(N)N)n2)c(C)c1` gave CHRM1 PAM 7.7, TAAR1 agonist 37.8*, M1 antag -11.6, TAAR1 antagonist -29.0 and CHRM1 agonist 5.2.
For O=C1NC[C@@H](CCCCN2CCN(CC3CCCCC3)C(=O)C2=O)N(CCC2CCCCC2)C1=O the results were TAAR1 agonist 1.3 and TAAR1 antagonist -3.6.
Screening CCN(Cc1ccccc1)C(=O)Nc1c(Cl)cccc1Cl returned TAAR1 agonist -1.4 and TAAR1 antagonist -15.1.
For CCCC(C)NC(=S)NC(=O)c1cc(S(=O)(=O)N2CCOCC2)ccc1C (stereo unspecified) the results were CHRM1 PAM 4.0, TAAR1 agonist 5.7, M1 antag -11.2, TAAR1 antagonist -2.0 and CHRM1 agonist -5.0.
Screening O=c1[nH]ncc(N/N=C\c2cccnc2)c1Cl returned CHRM1 PAM 4.9, TAAR1 agonist 10.6, M1 antag -7.6, TAAR1 antagonist -15.6 and CHRM1 agonist -2.2.
For O=C(CN1CCCC(O)C1)N1c2ccccc2Sc2ccc(C(F)(F)F)cc21 (stereo unspecified) the results were CHRM1 PAM -19.6, TAAR1 agonist 17.1, M1 antag 98.9*, TAAR1 antagonist -18.2 and CHRM1 agonist -5.5.
`CC(C)Oc1cccc(C(=O)C2CCCN(C(=O)c3cncs3)C2)c1` (stereo unspecified) gave CHRM1 PAM -15.8, TAAR1 agonist 0.1, M1 antag 39.4*, TAAR1 antagonist -3.5 and CHRM1 agonist -4.8.
O=C(Nc1ccncc1)c1cc(C2CCCCN2C(=O)CCc2ccccc2)on1 (stereo unspecified) was read as CHRM1 PAM 1.2, TAAR1 agonist 7.7, M1 antag -14.8, TAAR1 antagonist -13.9 and CHRM1 agonist 2.7.
Screening CCC1Nc2ncnc(N3CCc4ccccc4C3)c2N(Cc2ccc(Cl)cc2)C1=O (stereo unspecified) returned CHRM1 PAM 15.3, TAAR1 agonist 39.6*, M1 antag 0.1, TAAR1 antagonist -0.7 and CHRM1 agonist 0.7.
